Assay [1] deals with Muscarinic acetylcholine receptor M3 (Cavia porcellus) (UniProt Q8VH26). Description: Agonist activity at muscarinic M3 receptor in guinea-pig ileum. In kind it is functional, tissue-based. The method, boiled down: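 Isolated tissues in an organ bath were washed for 30 min, then a cumulative dose–response curve to the compound was built. Contractions were recorded isometrically by force transducer and expressed as % of the maximal control-curve response. Parallel untreated tissues checked sensitivity drift. Values are means ± SEM of four to six independent experiments.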
Chain of Muscarinic acetylcholine receptor M3 (Cavia porcellus) (Q8VH26 1-587): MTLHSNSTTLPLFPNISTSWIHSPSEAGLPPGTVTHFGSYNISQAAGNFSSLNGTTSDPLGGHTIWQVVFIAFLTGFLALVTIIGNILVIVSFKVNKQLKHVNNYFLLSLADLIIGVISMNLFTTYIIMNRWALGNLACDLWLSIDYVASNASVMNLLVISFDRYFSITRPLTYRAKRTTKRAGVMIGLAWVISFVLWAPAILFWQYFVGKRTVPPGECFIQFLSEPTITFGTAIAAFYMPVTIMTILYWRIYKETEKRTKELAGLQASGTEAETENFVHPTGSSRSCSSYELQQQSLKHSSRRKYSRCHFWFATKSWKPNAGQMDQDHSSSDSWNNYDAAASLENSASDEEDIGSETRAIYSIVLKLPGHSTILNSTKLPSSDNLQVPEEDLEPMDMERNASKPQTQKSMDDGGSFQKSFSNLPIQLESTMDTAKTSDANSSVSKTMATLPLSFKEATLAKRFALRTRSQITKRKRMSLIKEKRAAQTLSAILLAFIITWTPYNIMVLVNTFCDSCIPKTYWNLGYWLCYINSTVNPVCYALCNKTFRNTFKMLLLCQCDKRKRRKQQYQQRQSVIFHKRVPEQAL

Assay [2] has as its target T1, Muscarinic acetylcholine receptor M1 (Homo sapiens) (UniProt P11229).
T1 sequence (whole entry): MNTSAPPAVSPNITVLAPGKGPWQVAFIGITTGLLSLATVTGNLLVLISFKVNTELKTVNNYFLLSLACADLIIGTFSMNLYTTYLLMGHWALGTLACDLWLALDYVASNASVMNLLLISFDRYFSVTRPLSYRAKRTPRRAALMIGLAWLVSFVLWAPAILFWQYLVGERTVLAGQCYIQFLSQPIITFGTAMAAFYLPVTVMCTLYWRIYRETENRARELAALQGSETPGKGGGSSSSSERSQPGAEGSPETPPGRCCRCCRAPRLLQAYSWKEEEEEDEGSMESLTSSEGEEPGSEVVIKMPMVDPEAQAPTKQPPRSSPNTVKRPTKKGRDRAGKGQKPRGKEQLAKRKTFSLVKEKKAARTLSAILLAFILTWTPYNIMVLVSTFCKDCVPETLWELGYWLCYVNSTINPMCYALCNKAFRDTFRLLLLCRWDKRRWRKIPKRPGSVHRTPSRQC
The note with it: Oryctolagus cuniculus; Vas deferens.

The target of assay [3] is Muscarinic acetylcholine receptor M3 (Cavia porcellus) (UniProt Q8VH26). The assay can be described thus: Intrinsic activity at muscarinic M3 receptor in guinea-pig ileum assessed as ratio of agonist activity to activity of […]. In kind it is functional, tissue-based.
In assay [4] the test system is Muscarinic acetylcholine receptor M2 (Cavia porcellus). The assay can be described thus: Intrinsic activity at muscarinic M2 receptor in guinea-pig stimulated left atria assessed as ratio of agonist activity to activity of arecaidine propargyl ester. The note with it: […].
Assay [5] has the same test system. Description: Agonist activity at muscarinic M2 receptor in guinea-pig stimulated left atria.
In assay [6] the target is T2, Muscarinic acetylcholine receptor M4 (Homo sapiens, UniProt P08173).
T2 sequence (P08173 whole entry): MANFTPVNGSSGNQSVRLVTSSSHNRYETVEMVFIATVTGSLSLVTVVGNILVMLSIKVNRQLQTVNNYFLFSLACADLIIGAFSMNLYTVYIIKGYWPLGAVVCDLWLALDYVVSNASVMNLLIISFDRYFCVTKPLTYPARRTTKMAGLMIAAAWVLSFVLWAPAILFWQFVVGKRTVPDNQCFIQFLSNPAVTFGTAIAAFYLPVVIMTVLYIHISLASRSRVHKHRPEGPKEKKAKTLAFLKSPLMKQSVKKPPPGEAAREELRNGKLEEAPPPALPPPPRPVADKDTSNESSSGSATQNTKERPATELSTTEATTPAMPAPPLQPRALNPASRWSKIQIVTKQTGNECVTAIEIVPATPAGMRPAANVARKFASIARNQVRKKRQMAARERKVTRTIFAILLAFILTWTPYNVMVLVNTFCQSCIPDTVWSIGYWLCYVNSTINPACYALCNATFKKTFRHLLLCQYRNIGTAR
The assay can be described thus: Agonist activity at human muscarinic M4 receptor expressed in CHO cells. The class given is functional, cell-based.

Assay [7] addresses T3, Muscarinic acetylcholine receptor M5 (Homo sapiens) (UniProt P08912).
T3 sequence (whole entry): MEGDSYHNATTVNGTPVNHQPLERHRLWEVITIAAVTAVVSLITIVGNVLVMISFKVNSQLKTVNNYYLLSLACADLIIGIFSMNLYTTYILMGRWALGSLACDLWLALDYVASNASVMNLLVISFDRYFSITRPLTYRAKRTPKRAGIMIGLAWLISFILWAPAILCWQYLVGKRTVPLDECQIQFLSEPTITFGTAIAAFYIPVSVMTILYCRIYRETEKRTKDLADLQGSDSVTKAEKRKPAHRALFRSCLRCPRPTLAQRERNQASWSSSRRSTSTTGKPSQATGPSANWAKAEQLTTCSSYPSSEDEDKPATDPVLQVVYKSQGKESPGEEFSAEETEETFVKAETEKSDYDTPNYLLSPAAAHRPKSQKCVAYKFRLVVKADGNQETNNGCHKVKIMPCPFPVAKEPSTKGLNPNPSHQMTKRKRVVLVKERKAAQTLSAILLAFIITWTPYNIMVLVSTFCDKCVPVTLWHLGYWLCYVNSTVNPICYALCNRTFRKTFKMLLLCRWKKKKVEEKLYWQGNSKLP
The assay can be described thus: Agonist activity at human muscarinic M5 receptor expressed in CHO cells. The class given is functional, cell-based.

The target of assay [8] is T1, Muscarinic acetylcholine receptor M1 (Homo sapiens). The assay can be described thus: Antagonist activity at muscarinic M1 receptor in rabbit stimulated vas deferens at 10 uM. The class given is functional, tissue-based. As to conditions: Oryctolagus cuniculus, target entry is the homologue from another species.
Assay [9] addresses T4, Muscarinic acetylcholine receptor M2 (Homo sapiens) (UniProt P08172).
T4 sequence (whole entry): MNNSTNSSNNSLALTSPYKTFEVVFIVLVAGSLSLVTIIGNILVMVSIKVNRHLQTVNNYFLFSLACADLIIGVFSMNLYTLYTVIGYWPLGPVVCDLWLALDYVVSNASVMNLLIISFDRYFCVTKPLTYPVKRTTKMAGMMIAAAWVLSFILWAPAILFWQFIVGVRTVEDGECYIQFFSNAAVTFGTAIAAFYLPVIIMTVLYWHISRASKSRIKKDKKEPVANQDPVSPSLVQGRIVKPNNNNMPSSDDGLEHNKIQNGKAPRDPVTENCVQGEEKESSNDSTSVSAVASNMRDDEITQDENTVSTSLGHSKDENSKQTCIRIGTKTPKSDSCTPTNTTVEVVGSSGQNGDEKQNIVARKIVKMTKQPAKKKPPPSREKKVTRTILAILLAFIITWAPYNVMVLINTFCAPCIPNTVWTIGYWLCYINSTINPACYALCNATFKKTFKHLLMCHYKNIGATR
The assay can be described thus: Antagonist activity at muscarinic M2 receptor in guinea-pig stimulated left atria at 10 uM. In kind it is functional. The note with it: Cavia porcellus, target entry is the homologue from another species.

Assay [10] relates to Muscarinic acetylcholine receptor M4 (Cavia porcellus). The assay can be described thus: Agonist muscarinic M4 receptor in guinea-pig lung strips.
For assay [11] the test system is unchanged. Description: Intrinsic activity at muscarinic M4 receptor in guinea-pig lung strips assessed as ratio of agonist activity to activity of McN-A-343.

The source made the active and inactive calls. The rule behind the calls is not given here. A value given as a limit tells only on which side of the number the result lay.

In general, EC50 refers to the concentration giving half of the maximal effect. A higher EC50 goes with a need for much substance. The term pKb denotes the Kb on a negative log10 scale, so that one unit is a factor of ten. Low values mean a large Kb, high ones a small Kb.

In the case of `C[C@H]1COC[C@H](C[N+](C)(C)C)O1`, the pD2 in assay [1] is 6.02; in assay [2] it was 5.08.
For the compound `C[C@H]1CSC[C@@H](C[N+](C)(C)C)O1` (relative stereo), the Intrinsic activity in [3] and in assay [4] was 1 each time. Moreover, the pD2 in assay [1] was 6.46; in [2], 4.46; in assay [5], 6.26.
For the compound `CC1OC(C[N+](C)(C)C)CS1` (racemic), the pD2 in assay [1] was 7.75; in assay [2] it was 6.81.
Consider `C[C@H]1OC[C@@H](C[N+](C)(C)C)O1` (relative stereo), for which the pD2 in [1] is 7.69.
With `CC1COCC(C[N+](C)(C)C)O1` (racemic; form 2), in [6], the response was half-maximal at 282 µM (EC50).
`C[C@@H]1COC[C@H](C[N+](C)(C)C)O1`: in assay [7], the result was inactive. This compound gave a pD2 in [1] of 6.53. In [6], this compound showed an EC50 of 25.1 µM. The compound further yielded a pKb in assay [8] of less than 5.
Consider `C[C@H]1OC[C@H](C[N+](C)(C)C)O1` (relative stereo), for which the pD2 in assay [1] turned out to be 7.47.
As for `CC1COCC(C[N+](C)(C)C)O1` (racemic; form 1) [listing 1 of 2 here], the pD2 in assay [1] turned out to be 7.34; in [2], 5.65.
In the case of `C[C@H]1COC[C@@H](C[N+](C)(C)C)O1`, the pD2 was 7.65 in assay [1] and 6.78 in assay [2]. Further, the EC50 in assay [6] is 2.82 µM.
In assay [1], `C[C@H]1O[C@@H](C[N+](C)(C)C)CS1` registered a pD2 of 5.82.
Turning to `C[C@H]1CSC[C@H](C[N+](C)(C)C)O1` (relative stereo), the pKb in [9] and in [8] was less than 5 throughout. For the same compound, the Intrinsic activity in assay [3] came out at 1. This compound also gave a pD2 in assay [1] of 5.21.
Consider `C[C@@H]1O[C@H](C[N+](C)(C)C)CS1`, for which the pD2 in [1] was determined as 8.06.
`CC1COCC(C[N+](C)(C)C)O1` (racemic; form 1) [listing 2 of 2 here] had an EC50 in [6] of 2.51 µM.
Consider `C[C@H]1OCC[C@@H](C[N+](C)(C)C)O1`, for which the Intrinsic activity in assay [3], in assay [4] and in assay [11] was 1 each time. The results for the pD2 in [1], in [10] and in assay [5] were 5.73, 6.41 and 5.24, respectively. Besides, the pKb in [8] was greater than 5.

The values are drawn from ChEMBL document CHEMBL1144548, “Dioxane and oxathiane nuclei: suitable substructures for muscarinic agonists” (Bioorg Med Chem, 2007).
